Screening results as filed in PubChem BioAssay.
Cneo AK release: causes C. neoformans cell lysis; adenylate kinase release luminescence, 4 h; normalised: neutral wells 0, clomiphene wells 100; lysis activity, % at 15 µM; 360,000 compounds, 0.2% hits; AID 651654;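 active = mean lysis activity across replicates of at least 80%, whatever share of replicates individually reach that level; inactive = mean lysis activity below 80%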
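Assay system: C. neoformans cells. Amount: yeast cell density of 5 × 10^6 cells/mL. Technique: AK luminescence. Buffer or medium: YPD. Times: static 4 h at 37 °C with compound, 1 h detection. Dosing: single-point compound dose. Read-out: lysis from increased AK signal.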
Rtt109 Vps75: inhibitors of Candida albicans Rtt109/Vps75 histone acetyltransferase. Q5AAJ8. inhibition, % at 34.9 µM. 330,000 compounds, 0.16% hits. AID 540336. purified Rtt109/Vps75, ThioGlo CoA-SH fluorescence, 4 h;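 active = inhibition of at least 50% in every replicate; inconclusive = best replicate reaches 50% inhibition but some replicates fall short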
Target sequence (Q5AAJ8 whole entry, looked up): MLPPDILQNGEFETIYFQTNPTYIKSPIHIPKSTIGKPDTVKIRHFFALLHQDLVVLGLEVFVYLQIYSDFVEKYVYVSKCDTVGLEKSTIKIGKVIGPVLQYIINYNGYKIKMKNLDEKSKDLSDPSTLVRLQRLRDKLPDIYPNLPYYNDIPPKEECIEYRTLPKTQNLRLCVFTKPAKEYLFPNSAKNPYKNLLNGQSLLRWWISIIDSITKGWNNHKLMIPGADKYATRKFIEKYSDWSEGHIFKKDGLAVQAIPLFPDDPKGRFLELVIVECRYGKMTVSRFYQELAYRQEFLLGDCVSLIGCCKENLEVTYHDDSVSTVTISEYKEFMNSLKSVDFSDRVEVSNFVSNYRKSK
Env fusion inh: inhibitors of HIV Env-mediated cell fusion; HeLa-JRFL Env/CEM21 cell fusion, luciferase; inhibition, % at 12.3 µM; 360,000 compounds, 1.1% hits;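 active = mean replicate inhibition score of at least 50 and every replicate individually at or above 50; inconclusive = only one of the two criteria met; inactive = mean below 50 and not all replicates reaching 50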;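 also: 0% = plate neutral controls and 100% = maraviroc near 300 nM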
dFosB act: activators of mouse delta FosB homodimer. purified delta FosB, TAMRA-CDK5 oligo fluorescence polarization; percent of positive-control signal above neutral wells. activation, % at 25 µM. 340,000 compounds, 0.99% hits. AID 493131;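 active = mean activation above about 17%, with every replicate also reaching it, limit read from the data, passing the limit was not always enough; inconclusive = only one of the two conditions met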
Target sequence (P13346 whole entry, looked up): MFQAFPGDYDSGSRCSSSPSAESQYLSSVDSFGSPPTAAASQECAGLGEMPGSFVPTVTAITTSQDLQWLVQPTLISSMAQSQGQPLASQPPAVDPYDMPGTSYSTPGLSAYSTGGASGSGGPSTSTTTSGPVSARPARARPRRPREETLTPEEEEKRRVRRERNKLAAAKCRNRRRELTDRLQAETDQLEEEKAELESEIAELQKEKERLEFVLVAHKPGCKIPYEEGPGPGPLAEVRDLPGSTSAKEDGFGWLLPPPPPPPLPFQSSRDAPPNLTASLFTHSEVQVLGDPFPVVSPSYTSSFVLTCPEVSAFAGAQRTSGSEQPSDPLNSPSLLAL
miR122 inh: miR-122 inhibition in Huh7 cells; Huh7 miR-122 Renilla luciferase sensor, 48 h; neutral wells = 0, positive control = 100; activation (reporter increase), % at 12.5 µM; 340,000 compounds, 0.3% hits;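 active = mean replicate activation score at least 90 and every replicate individually at or above 90; inconclusive = only one of the two criteria met; inactive = neither criterion met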;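 also: higher luciferase means less miR-122 activity so hits act as miR-122 inhibitors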
GSIS activator: primary screen for activators of insulin secretion dependent on glucose, INS-1E cells, GLuc reporter luminescence. INS-1E GLuc reporter insulin secretion, 2-3 h. activation, % at 16.6 µM. 370,000 compounds, 0.61% hits;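 active = lowest replicate activation of at least 40%, so every replicate reaches that level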;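 also: 0% = median of neutral control wells and 100% = median of IBMX positive control wells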
The depositor's hits bear a star; u = inconclusive; x = no result shown; [ ] = another dose, or the depositor's remark. Shown are actives, neighbours in structure and some others; about 2.4% of the full set was active somewhere.

SMILES	Cneo AK release	Rtt109 Vps75	Env fusion inh	dFosB act	miR122 inh	GSIS activator
CN1C(=O)c2cc(NS(=O)(=O)c3ccccc3F)ccc2OC[C@@H]2O[C@H](CC(=O)NC3Cc4ccccc4C3)CC[C@@H]21	1.9	x	63.1*[16.7 µM]	x	x	-3.1
Cc1ccc(C)c(S(=O)(=O)NCC(c2ccc3c(c2)OCO3)N2CCOCC2)c1 (configuration not stated)	-0.3	1.3	50.0	-3.4	100.9*	-36.7
C[C@H]1CN([C@@H](C)CO)C(=O)c2cc(C#Cc3ccncc3)cnc2O[C@@H]1CN(C)C(=O)c1ccccc1F	1.1	x	-13.0[16.7 µM]	x	-2.4[16.7 µM]	-15.9
CCOc1ccc(-c2nnn(CC(=O)NCc3ccc(OC)cc3)n2)cc1OCC	0.0	x	x	29.0*	-7.1	x
O=C(C[C@H]1CC[C@@H]2[C@H](COC[C@H](O)CN2Cc2ccncc2)O1)NCc1ccccc1Cl	2.7	x	x	x	-6.6[16.7 µM]	6.5
CC(=O)N1[C@@H]2CN(C(=O)NC(C)C)C[C@H]1C2c1ccc(Br)cc1 (some centres not stated)	x	x	x	x	x	1.7
C[C@H]1CN([C@@H](C)CO)S(=O)(=O)c2ccc(-c3ccccc3)cc2O[C@H]1CN(C)C(=O)C1CCCCC1	2.0	x	16.6[16.7 µM]	x	13.0[16.7 µM]	-17.0
Cc1cc(NC(=O)/C=C/c2ccc(Cl)cc2)no1	x	2.7	-23.6	0.0	x	49.5*
CCn1c(CCn2c3ccccc3c3ccccc32)n[nH]c1=S	0.7	50.3*	-6.0	-3.0	4.8	-2.7
COc1cccc(NC(=O)CSc2nc3ncc(Br)cc3[nH]2)c1	0.4	-10.1	3.9	u	-4.5	21.0
CCC(=O)Nc1ccc2c(c1)C(=O)N(C)C[C@@H](OC)[C@H](C)CN(C(=O)CC)[C@@H](C)CO2	0.1	x	59.4*[16.7 µM]	x	x	-3.8
O=C(NCc1ccncc1)Nc1cc(Cl)ccc1Cl	-1.5	x	0.1	-6.4	-9.4	2.5
C[C@H](CO)N1C[C@H](C)[C@H](CN(C)C(=O)NC2CCCCC2)Oc2ccc(NC(=O)CCCCCC(=O)Nc3ccccc3N)cc2C1=O	x	x	x	x	x	-0.3
O=C1N[C@H](Cc2ccccc2)COCc2cnnn2CC[C@@H]1Cc1cccc(Cl)c1	x	x	x	x	x	-0.4
COc1ccc(-n2nc(C(=O)NCC(=O)Nc3cc(OC)c(OC)c(OC)c3)c3ccccc3c2=O)cc1Cl	1.0	-8.8	22.0	21.4*	-2.3	-3.8
CS(=O)(=O)c1ccc2nc(NC(=O)c3cccc([N+](=O)[O-])c3)sc2c1	-4.6	1.7	-48.1	0.7	x	-48.4
O=C1O[C@H](c2ccccc2)[C@H](c2ccccc2)N2[C@H]1[C@@H](C(=O)N1CCCCCCC1)[C@]1(C(=O)Nc3ccccc31)[C@H]2c1ccccc1OCCO	-3.7	x	58.9*[16.7 µM]	x	x	x
C#CC(=O)N(c1ccc(OC)c(OC)c1)C(C(=O)NC1CCCC1)c1cccs1 (configuration not stated)	1.2	-9.2	x	-11.1	-31.8	36.9
O=C(COc1ccc(Cl)cc1)NCCS(=O)(=O)N1CCN(c2ccccc2F)CC1	4.7	-10.6	-0.3	-3.6	-8.7	40.6*
CC(C)Sc1nc2ncnc(N)c2[nH]1	113.9*	0.9	21.1	4.9	-1.8	23.9
CC(C)c1ccc2c(c1)[C@H]1OCC[C@H]1[C@@H](c1cccs1)N2	x	2.6	58.8*	-1.5	x	-18.0
O=S(=O)(NCC1CCCO1)c1ccc(Oc2ccccc2)cc1 (configuration not stated)	6.1	6.9	57.1*	-2.6	u	-3.4
O=C(NC1CCC1)[C@@H]1N[C@@H]2c3ccc(-c4cccc(F)c4)c(=O)n3C[C@@H]2[C@H]1CO	-4.1	x	x	x	-5.0[16.7 µM]	-0.5
COc1ccc(C[C@@H]2CCn3nncc3COC[C@@H](CC(C)C)NC2=O)cc1	x	x	x	x	x	3.5
COc1ccc(C(=O)N2C[C@@H]3[C@H](c4ccccc42)[C@H](CO)N3Cc2ccccc2Cl)cc1	54.8	x	x	x	194.2*[16.7 µM]	-2.3
SMILES	Cneo AK release	Rtt109 Vps75	Env fusion inh	dFosB act	miR122 inh	GSIS activator
CN(C)C(=O)C[C@H]1C=C[C@H](NC(=O)NC2CCCCC2)[C@H](CO)O1	3.3	x	10.6[16.7 µM]	x	1.0[16.7 µM]	22.4
COc1ccc(S(=O)(=O)Nc2cc(C)ccc2OC)cc1C	-4.2	5.8	x	-11.4	113.7*	x
CSc1nc2ccc(NC(=O)c3ccc(F)c(F)c3)cc2s1	x	0.1	-58.7	-8.0	-2.7	11.4
COc1cccc(S(=O)(=O)N2CC3(CN(C(=O)Nc4cccc(F)c4)[C@H](CO)c4[nH]c5cc(OC)ccc5c43)C2)c1	x	x	79.8*[16.7 µM]	x	x	-13.0
C[C@H](CO)N1C[C@H](C)[C@@H](CN(C)Cc2ccc(-c3ccccc3)cc2)Oc2ccc(NC(=O)Nc3ccc(C(F)(F)F)cc3)cc2C1=O	98.7*	x	7.3[16.7 µM]	x	-4.1[16.7 µM]	3.7
COc1ccc2c3c(n(C)c2c1)[C@@H](CO)N(S(C)(=O)=O)CC31CN(C(=O)C2CCC2)C1	x	x	x	x	x	27.4
CCN(CC)CCN(C(=O)c1ccc(Br)s1)c1nc2cc3c(cc2s1)OCCO3	x	1.6	1.4	-5.6	2.6	10.5
CCNS(=O)(=O)c1cc(Br)ccc1OC	-0.7	1.3	-62.9	-0.3	248.5*	x
Cc1ccc2oc(C(=O)NCc3ccccc3)cc(=O)c2c1	4.9	9.8	-24.6	14.7	1.9	7.5
C[C@@H]1CCCCO[C@H](CN(C)S(=O)(=O)c2cccs2)[C@H](C)CN([C@@H](C)CO)C(=O)c2cc(NS(=O)(=O)c3ccc(F)cc3)ccc2O1	-3.3	x	-43.8[16.7 µM]	x	-6.6[16.7 µM]	-2.0
O=C([C@H]1[C@H](CO)[C@H]2Cn3c(cccc3=O)[C@H]2N1CCC(F)(F)F)N1CCCCC1	92.5*	x	x	x	x	-1.0
CCn1c(SCC(=O)N/N=C/c2ccc(OC)c(OC)c2)nc2ccccc21	-0.3	0.2	21.1	-6.3	6.3	84.4*
C[C@H]1CN([C@@H](C)CO)C(=O)c2cc(NC(=O)Nc3ccc4c(c3)OCO4)ccc2O[C@H]1CN(C)S(=O)(=O)c1cccs1	2.6	x	57.2*[16.7 µM]	x	4.3[16.7 µM]	-5.6
C=C(C)c1cccc(C(C)(C)NC(=O)Nc2ccc(Cl)cn2)c1	x	9.2	65.3*	-9.3	x	-27.0
C[C@H]1CCCCO[C@@H](CN(C)Cc2ccc3c(c2)OCO3)[C@@H](C)CN([C@@H](C)CO)C(=O)c2cc(NC(=O)Nc3ccccc3)ccc2O1	4.6	x	60.0*[16.7 µM]	x	-2.7[16.7 µM]	-29.1
CC(=O)Nc1ccc(N(C(=O)Cc2c[nH]c3ccccc23)C(C(=O)NC2CCCCC2)c2ccco2)cc1 (configuration not stated)	2.2	15.6	-11.6	-10.5	0.6	-21.2
